Source: PubChem BioAssay
TCR CD3 inh: inhibitors of human TCR-CD3 interaction; TAMRA-labeled TCR probe fluorescence, biochemical; inhibition, % at 9.4 µM; actives 0.37% (n = 360,000);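 note: recombinant mutant TCR 2C K166C tagged with TAMRA read by polarization; 0% = receptor in buffer alone and 100% = receptor with positive control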
HTRA1 inh: HTRA1 (human) protease inhibition; recombinant HTRA1, FP-rhodamine activity-based probe, fluorescence polarization; AID 504803; actives 0.5% (n = 340,000); inhibition, % at 5.96 µM; Q92743; in the data active = inhibition above about 36%;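 note: 0% = enzyme with DMSO and 100% = wells lacking enzyme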
PAD4 inh: blocks human protein arginine deiminase 4; Q9UM07; recombinant PAD4, RCA probe fluorescence polarization; inhibition, % at 6.36 µM; actives 0.41% (n = 330,000);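 active = percent inhibition above a cutoff equal to the mean of all tested compounds plus 3 SD, cut at about 15% in these data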;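 note: 0% = PAD4 with RCA probe and DMSO and 100% = probe without PAD4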
SIAE inh: human SIAE inhibition, primary screen | AID 1053197 | SIAE FP-Rh probe binding, fluorescence polarization | Q9HAT2 | actives 0.69% (n = 370,000) | inhibition, % at 9.66 µM;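 active = inhibition above a cutoff: mean of compounds within the control limits plus 3 SD of those, cut at about 17% in these data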;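 note: 0% = plate median of compound wells and 100% = probe without SIAE protein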
TDP2 inh: TDP2 (human) inhibition, absorbance primary screen | O95551 | actives 0.34% (n = 370,000) | AID 720702 | inhibition, % at 12.8 µM | recombinant TDP2, T5PNP hydrolysis, p-nitrophenol absorbance 415 nm;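 active = inhibition above the mean of all tested compounds plus 3 SD, set per campaign, cut at about 25% in these data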;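 note: 0% = DMSO with enzyme and 100% = buffer with substrate but no TDP2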
Target sequence (O95551 whole entry, looked up): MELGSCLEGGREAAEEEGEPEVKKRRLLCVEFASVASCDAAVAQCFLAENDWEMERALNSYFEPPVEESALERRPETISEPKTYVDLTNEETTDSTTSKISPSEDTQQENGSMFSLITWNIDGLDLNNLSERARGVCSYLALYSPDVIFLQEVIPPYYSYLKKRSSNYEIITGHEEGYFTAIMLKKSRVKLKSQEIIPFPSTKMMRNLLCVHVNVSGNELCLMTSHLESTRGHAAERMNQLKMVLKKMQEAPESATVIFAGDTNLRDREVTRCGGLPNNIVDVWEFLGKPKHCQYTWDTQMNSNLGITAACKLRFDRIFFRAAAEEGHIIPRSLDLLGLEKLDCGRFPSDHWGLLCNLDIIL
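Material: recombinant human TDP2; quantity: TDP2 enzyme at 120 nM final; medium: Tris-HCl pH 7.5 with MgCl2; compound: single concentration, 12.8 µM nominal, with 1% DMSO; incubation: 2 h enzyme incubation at 37 °C; signal: epi absorbance; measure: percent inhibition; benchmarks: high control without enzyme, low control DMSO plus TDP2; repeats: singlicate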
mABHD4 FP: inhibitors of mouse ABHD4. purified mABHD4, FP-Rh probe fluorescence polarization. inhibition, % at 8.92 µM. actives 0.54% (n = 370,000);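 active = inhibition exceeding the mean over every tested compound plus 3 SD, cut at about 30% in these data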;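 note: 0% = plate median of compound wells and 100% = S159A mutant with DMSO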
Target sequence (Q8VD66 whole entry, looked up): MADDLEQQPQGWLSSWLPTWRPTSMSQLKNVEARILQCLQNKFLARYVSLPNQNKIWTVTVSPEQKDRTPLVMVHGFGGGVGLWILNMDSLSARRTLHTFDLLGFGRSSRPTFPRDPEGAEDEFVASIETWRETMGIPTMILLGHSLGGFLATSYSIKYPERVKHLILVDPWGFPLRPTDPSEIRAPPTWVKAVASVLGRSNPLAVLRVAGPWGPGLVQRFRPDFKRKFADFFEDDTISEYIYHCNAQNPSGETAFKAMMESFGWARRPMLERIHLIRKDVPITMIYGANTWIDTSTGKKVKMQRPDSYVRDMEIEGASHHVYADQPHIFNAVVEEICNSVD
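System: mouse ABHD4 enzyme, wild type / Medium: HEPES pH 7.0, NaCl, Pluronic buffer / Reagent: FP-Rh activity-based fluorescent probe / Control set: S159A mutant high control, sample median low control / Detection: fluorescence polarization with parallel and perpendicular emission, 525/598 nm / Schedule: 45 min + 60 min at 25 °C / Compound dosing: 8.92 µM, single dose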
BSA probe FL: interferes with TAMRA-BSA probe, flagging TCR-CD3 hits; shares compounds with TCR CD3 inh; TAMRA-labeled BSA probe fluorescence counterscreen; inhibition, % at 9.4 µM; actives 10% (n = 1,200); in the data active = inhibition above about 23%;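 note: 0% = buffer low control and 100% = reference high control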
TCR-CD3 conf: TCR-CD3 interaction inhibition, confirmation. shares compounds with TCR CD3 inh. TAMRA-labeled TCR probe fluorescence binding assay. inhibition, % at 9.4 µM. actives 48% (n = 1,200)
The depositor's hits bear a star; x = not tested or not shown. In the library only some 2% were active in any assay of this set; here they are far more common. Cut-off read from the data, not from the text of the source, unless noted: active = inhibition above about 19%; inactive = the rest.

SMILES	TCR CD3 inh	HTRA1 inh	PAD4 inh	SIAE inh	TDP2 inh	mABHD4 FP	BSA probe FL	TCR-CD3 conf
Oc1c(Br)cc(Br)cc1/C=N/n1c(-c2ccccc2)n[nH]c1=S	11.9	5.3	1.1	5.2	7.0	16.6	x	x
CC(O)c1cc2c(s1)c1cnn(Cc3ccccc3F)c(=O)c1n2C (centres undefined)	x	1.1	-5.9	x	x	x	x	x
COC(=O)N/N=C/c1cn(CCOc2cccc(OC)c2)c2ccccc12	-1.4	6.0	-0.8	0.5	-8.6	3.3	x	x
CC1=CC(=O)c2ccccc2C1=O	9.5	1.8	-7.5	-1.3	-10.6	2.5	x	x
Cc1ccc(OCCNC(=O)[C@H]2O[C@@H](n3ccc(=O)[nH]c3=O)[C@H](O)[C@@H]2O)cc1C	5.4	x	x	-6.9	5.9	-0.2	x	x
COC(=O)[C@]1(C)N[C@H](CN(C)C(=O)NC(C)C)[C@@H]2C(=O)N(C)C(=O)[C@@H]21	-7.6	4.5	-3.6	2.7	6.5	4.0	x	x
CCCN(C(=O)c1ccc(N(C)S(=O)(=O)c2ccc(C)cc2)cc1)C1CCS(=O)(=O)C1 (centres undefined)	-3.7	1.4	-3.0	-2.9	-2.8	2.9	x	x
CCOC(=O)CNC(=O)CSc1nnc(-c2c[nH]c3ccccc23)n1CC	1.8	-7.2	1.0	-8.2	-11.0	-11.2	x	x
CC(C(=O)N1CCOCC1)N1C(=O)c2cccc3cccc(c23)C1=O (centres undefined)	3.5	-6.0	2.4	-4.5	0.5	3.1	x	x
CCc1n[nH]c(=S)n1N=C1CCC(C)CC1 (centres undefined)	3.6	-4.0	3.6	2.0	-7.2	-2.6	x	x
Cc1ccc(S(=O)(=O)CCC(=O)Oc2ccc3c(C)cc(=O)oc3c2)cc1	23.1*	-1.3	0.5	10.9	-6.1	2.4	-8.3	0.0
O=C(CN(Cc1ccccc1)S(=O)(=O)c1ccc(F)cc1)NCc1ccccn1	6.2	5.3	0.7	2.5	-1.2	-7.5	x	x
CCCc1cc(=O)oc2cc(C)cc(OC(C)C(=O)NCc3ccncc3)c12 (centres undefined)	-0.5	4.8	1.4	1.5	10.9	-1.6	x	x
COc1ccc(C(=O)Nc2nnc(CC(=O)N/N=C/c3ccc(O)cc3O)s2)cc1	23.4*	6.7	-3.1	10.5	-8.7	-2.6	-6.1	35.4*
CC1NC(=S)N(Cc2ccccc2)C1=O (centres undefined)	22.4*	4.3	-4.6	4.3	2.5	1.0	1.4	16.3
Cc1nc(SCC(=O)O)c2oc3ccccc3c2n1	2.1	-2.2	-2.3	-6.6	-0.2	2.7	x	x
O=[N+]([O-])C1=CC=C2C(=NC3(CCCCC3)N2O)C1=NC1CCCCC1	55.7*	9.7	-5.4	1.5	-5.0	8.2	0.9	-2.7
COc1ccccc1N(C)S(=O)(=O)c1ccc(Cl)c(C(=O)NNC(=O)c2ccccc2O)c1	32.5*	34.2	-0.2	-4.2	-1.1	1.7	-9.8	25.0*
Cc1cccc(C)c1NC(=O)COC(=O)c1c2c(nc3ccccc13)/C(=C\c1ccc3c(c1)OCO3)CCC2	58.5*	-16.9	11.4	22.4*	11.6	25.6	49.3*	30.3*
Cn1nnc(NC(=S)NC(=O)/C=C/c2ccco2)n1	19.0*	14.0	2.2	-2.8	2.1	20.8	-7.0	-1.1
CSc1ccc(Cl)c(C(=O)NCCCn2ccnc2)c1	1.4	-2.8	-2.3	-3.4	-3.9	-9.1	x	x
CCOC(=O)C1=CCN(S(=O)(=O)c2cccc(Cl)c2)C1c1cccc(F)c1 (centres undefined)	65.0*	x	x	-5.9	-4.0	-7.8	5.1	4.2
CC(C)C(=O)Nc1ccc(C(=O)NNC(=S)NC(=O)c2ccco2)cc1	33.3*	3.5	2.1	-1.4	-16.7	-1.3	-0.9	35.6*
Oc1ccccc1-c1cnc2cccnn12	24.3*	x	x	4.4	-1.1	4.3	-1.9	-1.2
CCC1NC(=O)c2cc3ccccc3cc2-n2c1nc1ccc(F)cc1c2=O (centres undefined)	3.3	-1.5	x	1.4	-5.5	1.4	x	x
SMILES	TCR CD3 inh	HTRA1 inh	PAD4 inh	SIAE inh	TDP2 inh	mABHD4 FP	BSA probe FL	TCR-CD3 conf
COCCNC(=O)c1ccc(N2CC3CC(C2)c2cccc(=O)n2C3)c(NC(=O)c2ccccc2Br)c1 (centres undefined)	49.1*	-1.3	x	-2.2	-5.0	-0.9	6.6	2.1
NC(=O)[C@H]1CC2(CC(c3cccc(NC(=O)COc4ccc(Cl)cc4)c3)=NO2)CN1C(=O)C(c1ccccc1)c1ccccc1 (some centres undefined)	31.6*	-90.2	5.0	-81.8	-6.8	-75.5	4.5	22.6*
Cc1ccc(NC(=O)CN(C)C(=O)c2cccc(-n3cccc3)c2)cc1	22.4*	-18.1	x	-2.0	-11.0	-0.4	-8.7	14.9
C/C(Cn1cnc([N+](=O)[O-])n1)=N\NC(=O)c1ccccc1O	2.7	4.8	-1.7	15.2	4.1	8.5	x	x
COc1ccc([C@H]2CC(=O)C[C@@H](CCn3cc(Cc4ccccc4)nn3)O2)cc1	23.9*	x	x	-1.8	-2.8	-3.1	7.5	5.8
CCOC(=O)c1c(C)oc2cc(Cl)c(O)c(CN(C)C)c12	-2.9	2.6	2.7	-5.1	-2.3	-4.0	x	x
COc1cc(C(O)c2nc(-c3cccc(C(C)C)c3)cs2)ccc1F (centres undefined)	3.6	x	x	-8.4	-13.8	-29.2	x	x
Cc1n[nH]c(=S)n1/N=C/c1c(O)ccc2ccccc12	30.1*	6.0	-6.9	4.7	-2.5	5.2	-3.6	17.7
O=[n+]1c2c(n([O-])c3cc(F)c(N4CCCC4)cc31)CCCC2	23.2*	-2.1	5.7	-1.9	3.1	3.3	29.5*	27.6*
C/C(Cn1cnc([N+](=O)[O-])n1)=N\NC(=O)c1ccc(O)cc1O	19.0*	4.0	2.8	3.2	1.1	1.5	-3.2	3.2
COc1c(-c2ccc(O)cc2)oc2cc(O)cc(O)c2c1=O	31.9*	5.9	-3.3	5.8	-9.5	-2.1	-7.0	15.5
O=[n+]1c2c(n([O-])c3cc(F)c(N4CCCC4)cc31)CCC2	25.4*	3.9	9.4	-9.2	-2.4	9.0	29.4*	28.4*
Cc1cccc(C)c1NC(=O)CN1C(=O)NC(C)(CCc2ccccc2)C1=O (centres undefined)	59.2*	1.9	-4.6	-1.4	0.0	-1.7	3.6	6.4
CCCCCn1c(=O)c(C(=O)c2ccccc2)nc2ccccc21	6.7	-7.2	-1.3	-0.4	5.4	-7.8	x	x
Cc1cnc(NC(=O)C2CC=CCC2)s1 (centres undefined)	1.1	0.8	2.1	-12.5	-2.4	3.1	x	x
CC(C)Cc1nnc(NC(=O)CCC(=O)NC2CCCCC2)s1	20.4*	3.9	-1.7	3.2	-4.0	4.6	-2.1	-1.1
